Assay results published in ChEMBL document CHEMBL5712884, “S-Adenosyl-L-methionine-competitive inhibitors of the histone methyltransferase EZH2 induce autophagy and enhance drug sensitivity in cancer cells” (Anticancer Drugs, 2015).
Each block holds one compound with its values, some of them ahead of it. Activity calls are given as the source filed them. No cut-off for these calls is given here.

Tests used:
HepG2 [1] = assay: Potentiation of sorafenib-induced anticancer activity in human HepG2 cells assessed as increase in LC3-II accumulation at 10 umol/L measured after 72 hrs by Western blot analysis; format: functional, cell-based; details: dose 10.0 µmol/L
In short: (§1)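 HepG2 cells given 5 μmol/l sorafenib, with or without 10 μmol/l compound, for 72 h. Whole-cell lysates immunoblotted for PARP1, LC3B and β-actin.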

A549 [2] = assay: Cytotoxicity against human A549 cells assessed as reduction in cell viability at 10 umol/L measured after 72 hrs in presence of class III PI3K inhibitor 3-methyladenine by MTT assay; format: functional, cell-based; details: dose 10.0 µmol/L
In short: (§2)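 HepG2 and A549 cells pretreated 1 h with 2 mmol/l 3-MA, then exposed to 10 μmol/l compound for 72 h. Viability read by MTT (0.5 mg/ml, 4 h, formazan in DMSO, A550). Means and SDs; Student's t-test against cells without 3-MA.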

MDA-MB-231 [3] = assay: Induction of autophagy in human MDA-MB-231 cells assessed as increase in LC3-II accumulation at 10 umol/L incubated for 24 hrs in presence of bafilomycin A1 by Western blot analysis; format: functional, cell-based; details: dose 10.0 µmol/L
HepG2 [4] = assay: Potentiation of sorafenib-induced anticancer activity in human HepG2 cells at 10 umol/L measured after 72 hrs by MTT assay; format: functional, cell-based; details: dose 10.0 µmol/L
In short: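 HepG2 cells given a range of sorafenib doses, with or without 10 μmol/l compound, for 72 h. Viability by MTT (0.5 mg/ml, 4 h, DMSO, A550). Student's t-test against untreated cells.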

MDA-MB-231 [5] = assay: Induction of autophagy in human MDA-MB-231 cells assessed as downregulation of p62 expression at 10 umol/L measured after 24 hrs in presence of bafilomycin A1 by Western blot analysis; format: functional, cell-based; details: dose 10.0 µmol/L
MDA-MB-231 [6] = assay: Induction of autophagy in human MDA-MB-231 cells assessed as induction of LC3-II accumulation at 10 to 20 umol/L incubated for 24 hrs by Western blot analysis; format: functional, cell-based; details: dose 10-20 µmol/L
MDA-MB-231 [7] = assay: Induction of apoptosis in human MDA-MB-231 cells assessed as reduction in pro-caspase-3 expression at 10 to 20 umol/L incubated for 72 hrs by Western blot analysis; format: functional, cell-based; details: dose 10-20 µmol/L
MDA-MB-231 [8] = assay: Induction of autophagy in human MDA-MB-231 cells assessed as reduction in expression of p62 at 10 umol/L incubated for 24 hrs by Western blot analysis; format: functional, cell-based; details: dose 10.0 µmol/L
MDA-MB-231 [9] = assay: Induction of autophagy in human MDA-MB-231 cells assessed as change in total LAMP2 expression at 10 umol/L measured after 24 hrs by Western blot analysis; format: toxicity, cell-based; details: mda-mb-231, 24 h, 10 µM, dose 10 µmol/L
HepG2 [10] = assay: Cytotoxicity against human HepG2 cells assessed as effect on cell viability after 72 hrs by MTT analysis; format: functional, cell-based
In short: (§3)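 Cells in DMEM with 10% FBS at 37°C, 5% CO2, plated in 96-well plates and drug-treated for 72 h. MTT 0.5 mg/ml added for 4 h, formazan dissolved in DMSO, absorbance read at 550 nm. Means and SDs; Student's t-test.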

MDA-MB-231 [11] = assay: Induction of apoptosis in human MDA-MB-231 cells assessed as induction of cleavage of caspase-3 at 10 to 20 umol/L incubated for 72 hrs by Western blot analysis; format: functional, cell-based; details: dose 10-20 µmol/L
MDA-MB-231 [12] = assay: […] in human MDA-MB-231 cells assessed as induction of LC3-II accumulation at 10 umol/l measured after 24 hrs in presence of class III PI3K inhibitor 3-methyladenine by Western blot analysis; format: functional, cell-based; details: dose 10.0 µmol/L
[13] = target: Histone-lysine N-methyltransferase EZH2 (Homo sapiens) (UniProt Q15910); assay: Inhibition of EZH2 in human A549 cells assessed as reduction in H3K27-me3 level at 10 umol/L incubated for 72 hrs by Western blot analysis; format: cell-based; details: dose 10.0 µmol/L
MDA-MB-231 [14] = assay: Cytotoxicity against human MDA-MB-231 cells assessed as reduction in cell viability measured after 72 hrs in presence of class III PI3K inhibitor 3-methyladenine by MTT assay; format: functional, cell-based
HepG2 [15] = assay: […] in human HepG2 cells assessed as induction of LC3-II accumulation at 10 to 20 umol/L measured after 24 hrs in presence of bafilomycin A1 by Western blot analysis; format: functional, cell-based; details: dose 10-20 µmol/L
In short: (§4)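 A549 and HepG2 cells drug-treated with or without bafilomycin A1. Lysates made in Tris pH 7.5/NP-40 buffer with protease and phosphatase inhibitors, 25–50 μg run on 7–12% SDS-PAGE, probed for LC3B, ECL detection.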

MDA-MB-231 [16] = assay: Induction of apoptosis in human MDA-MB-231 cells assessed as induction of cleavage of PARP at 10 to 20 umol/L incubated for 72 hrs by Western blot analysis; format: functional, cell-based; details: dose 10-20 µmol/L
MDA-MB-231 [17] = assay: Cytotoxicity against human MDA-MB-231 cells assessed as reduction in cell viability after 72 hr by MTT analysis; format: functional, cell-based; in short: as §3
MDA-MB-231 [18] = assay: Induction of autophagy in human MDA-MB-231 cells assessed as formation of autophagic vacuoles by measuring increase in Cyto-ID fluorescence intensity at 10 umol/L by measured after 24 hrs by Cyto-ID/Hoechst 33342 fluorescence microscopic analysis; format: functional, cell-based; details: dose 10.0 µmol/L
In short: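 MDA-MB-231 cells washed twice in PBS with 5% FBS, then stained with Cyto-ID detection reagent plus Hoechst 33342 for 30 min at 37°C. Cells washed and autophagic vacuoles imaged by fluorescence microscopy.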

A549 [19] = assay: […] in human A549 cells assessed as induction of LC3-II accumulation at 10 to 20 umol/L measured after 24 hrs by Western blot analysis; format: functional, cell-based; details: dose 10-20 µmol/L; in short: as §4
MDA-MB-231 [20] = assay: Induction of autophagy in human MDA-MB-231 cells assessed as induction of LC3-II accumulation at 10 to 20 umol/L incubated for 72 hrs by Western blot analysis; format: functional, cell-based; details: dose 10-20 µmol/L
HepG2 [21] = assay: Cytotoxicity against human HepG2 cells assessed as effect on cell viability incubated for 72 hrs by MTT analysis; format: functional, cell-based; in short: as §3
MDA-MB-231 [22] = assay: Induction of autophagy in human MDA-MB-231 cells assessed as change in total LAMP2 expression at 10 umol/L measured after 24 hrs in presence of bafilomycin A1 by Western blot analysis; format: toxicity, cell-based; details: mda-mb-231, 24 h, 10 µM, dose 10 µmol/L
[23] = target: Histone-lysine N-methyltransferase EZH2 (Homo sapiens) (UniProt Q15910); assay: Inhibition of EZH2 in human MDA-MB-231 cells assessed as reduction in H3K27-me3 level at 10 umol/L incubated for 72 hrs by Western blot analysis; format: cell-based; details: dose 10.0 µmol/L
HepG2 [24] = assay: Potentiation of sorafenib-induced anticancer activity in human HepG2 cells assessed as increase in cleaved PARP expression at 10 umol/L measured after 72 hrs by Western blot analysis; format: functional, cell-based; details: dose 10.0 µmol/L; in short: as §1
[25] = target: Histone-lysine N-methyltransferase EZH2 (Homo sapiens) (UniProt Q15910); assay: Inhibition of EZH2 in human HepG2 cells assessed as reduction in H3K27-me3 level at 10 umol/L incubated for 72 hrs by Western blot analysis; format: cell-based; details: dose 10.0 µmol/L
A549 [26] = assay: […] in human A549 cells assessed as induction of LC3-II accumulation at 10 to 20 umol/L measured after 24 hrs in presence of bafilomycin A1 by Western blot analysis; format: functional, cell-based; details: dose 10-20 µmol/L; in short: as §4
HepG2 [27] = assay: […] in human HepG2 cells assessed as induction of LC3-II accumulation at 10 to 20 umol/L measured after 24 hrs by Western blot analysis; format: functional, cell-based; details: dose 10-20 µmol/L; in short: as §4
MDA-MB-231 [28] = assay: Induction of autophagy in human MDA-MB-231 cells assessed as induction of LC3-II accumulation at 10 umol/L for 48 hrs by Western blot analysis; details: dose 10.0 µmol/L
HepG2 [29] = assay: Cytotoxicity against human HepG2 cells assessed as reduction in cell viability at 10 umol/L measured after 72 hrs in presence of class III PI3K inhibitor 3-methyladenine by MTT assay; format: functional, cell-based; details: dose 10.0 µmol/L; in short: as §2
HepG2 [30] = assay: Anticancer activity in human HepG2 cells assessed as inhibition of EZH2 expression measured after 24 hrs by Western blot analysis; format: functional, cell-based; details: dose 2.5-10 µmol/L
In short: (§5)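 HepG2 cells given 2.5–10 μmol/l sorafenib for 24 h; whole-cell lysates immunoblotted for EZH2, LC3B and GAPDH, with ECL detection.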

HepG2 [31] = assay: Induction of autophagy in human HepG2 cells assessed as accumulation of LC3-II at 10 umol/L measured after 24 hrs by Western blot analysis; format: functional, cell-based; details: dose 10.0 µmol/L; in short: as §5

Sequence of Histone-lysine N-methyltransferase EZH2 (Homo sapiens) (Q15910 whole entry, looked up): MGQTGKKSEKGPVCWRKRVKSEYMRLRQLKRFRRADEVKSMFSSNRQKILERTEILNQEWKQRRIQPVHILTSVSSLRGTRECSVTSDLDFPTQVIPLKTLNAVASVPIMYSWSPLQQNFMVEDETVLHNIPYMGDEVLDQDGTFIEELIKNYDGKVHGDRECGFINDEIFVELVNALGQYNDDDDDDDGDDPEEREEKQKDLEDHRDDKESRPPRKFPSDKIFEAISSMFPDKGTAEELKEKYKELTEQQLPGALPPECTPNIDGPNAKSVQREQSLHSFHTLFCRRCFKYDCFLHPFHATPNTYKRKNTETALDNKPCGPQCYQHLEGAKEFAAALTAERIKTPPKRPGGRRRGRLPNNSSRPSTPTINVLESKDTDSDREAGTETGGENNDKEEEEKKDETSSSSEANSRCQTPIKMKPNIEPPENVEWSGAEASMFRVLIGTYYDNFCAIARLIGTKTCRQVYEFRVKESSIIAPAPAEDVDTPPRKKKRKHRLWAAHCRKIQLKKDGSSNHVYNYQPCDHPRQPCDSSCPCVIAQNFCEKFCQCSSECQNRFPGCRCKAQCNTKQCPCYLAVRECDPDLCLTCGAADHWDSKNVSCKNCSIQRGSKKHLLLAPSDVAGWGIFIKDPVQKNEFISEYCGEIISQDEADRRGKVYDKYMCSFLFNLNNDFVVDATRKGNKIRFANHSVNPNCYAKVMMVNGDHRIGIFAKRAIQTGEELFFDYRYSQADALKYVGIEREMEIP

- inhibition [13]: Active
- inhibition [23]: Active
- inhibition [25]: Active
SMILES: CCCc1cc(C)[nH]c(=O)c1CNC(=O)c1cc(-c2ccnc(N3CCN(C)CC3)c2)cc2c1cnn2C(C)C
- Activity (HepG2 [1]): Active
- Activity (A549 [2]): inactive
- Activity (MDA-MB-231 [3]): Active
- Activity (HepG2 [4]): Active
- Activity (MDA-MB-231 [5]): inactive
- Activity (MDA-MB-231 [6]): Active
- Activity (MDA-MB-231 [7]): Active
- Activity (MDA-MB-231 [8]): Active
- Activity (MDA-MB-231 [9]): Non-Toxic
- Activity (HepG2 [10]): Active
- Activity (MDA-MB-231 [11]): inactive
- Activity (MDA-MB-231 [12]): inactive
- Activity (MDA-MB-231 [14]): inactive
- Activity (HepG2 [15]): Active
- Activity (MDA-MB-231 [16]): Active
- Activity (MDA-MB-231 [17]): Dose-Dependent Effect
- Activity (MDA-MB-231 [18]): Active
- Activity (A549 [19]): Active
- Activity (MDA-MB-231 [20]): Active
- Activity (HepG2 [21]): Active
- Activity (MDA-MB-231 [22]): Non-Toxic
- Activity (HepG2 [24]): Active
- Activity (A549 [26]): Active
- Activity (HepG2 [27]): Active
- Activity (MDA-MB-231 [28]): Active
- Activity (HepG2 [29]): inactive

SMILES: CNC(=O)c1cc(Oc2ccc(NC(=O)Nc3ccc(Cl)c(C(F)(F)F)c3)cc2)ccn1
- inhibition (HepG2 [30]): Active
- Activity (HepG2 [31]): Active
